The molecules below were run on Semliki Forest virus (assay: In vivo antiviral protection against lethal Forest virus (SFV) infection at dosage of 100 mg/kg tested in 12 mice).
Format: functional
Summary of the method: (§1)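 Female Swiss Webster mice, about 20 g, in groups of 12. Compound or placebo was dissolved in 2% aqueous sodium bicarbonate and given intraperitoneally 24 and 18 h before a lethal SFV challenge (10 LD50, pretitrated in mice). Treatment lasted 1 day. Survival was followed for 21 days, and survivor numbers were compared with placebo by two-tailed Fisher exact test.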
Molecule `Nc1nc(O)c2ncn(CCCCCCO)c2n1` has an Activity of 2.
Molecule `C=CCSc1nc2c(O)nc(N)nc2n1CCCCCC` has an Activity of 6.
`CCCCCCn1c(O)nc2c(O)nc(N)nc21` was tested, and the Activity was 1.
`CCCCCCn1c(S)nc2c(S)nc(N)nc21` gave an Activity of 0.
With `CCCCCCn1c(CC)nc2c(O)nc(N)nc21` the Activity was 3.
With `CCCCCCn1c(Cl)nc2c(O)nc(N)nc21` the Activity was 7.
`CCCCCCn1c(C)nc2c(O)nc(N)nc21` was tested, and the Activity was 0.
`N#CCCCCCn1cnc2c(O)nc(N)nc21` showed an Activity of 5.
`C=CCn1c(=S)n(CCCCCC)c2nc(N)nc(O)c21` gave an Activity of 8.
For `C[C@]1(CO)OC(n2c(=O)sc3c(O)nc(N)nc32)[C@H](O)[C@@H]1O` (some centres not stated), the Activity was 11.
With `Nc1nc(O)c2nc(Br)n(CCCCCCO)c2n1` the Activity was 2.

The molecules below were run on Semliki Forest virus (assay: In vivo antiviral protection against lethal Forest virus (SFV) infection at dosage of 200 mg/kg tested in 12 mice).
Format: functional
Summary of the method: as §1
Molecule `Nc1nc(O)c2ncn(C3CCCCC3)c2n1` has an Activity of 0.
For `CCCCCn1c(Br)nc2c(O)nc(N)nc21`, the Activity was 8.
Molecule `CCn1cnc2c(O)nc(N)nc21` has an Activity of 1.
`CCCCCCn1c(=O)n(C)c2c(O)nc(N)nc21` was tested, and the Activity was 11.
`CCCCn1cnc2c(O)nc(N)nc21` showed an Activity of 10.
`Nc1nc(O)c2ncn(C3CCCC3)c2n1` was tested, and the Activity was 0.
With `CCCCCn1c(S)nc2c(O)nc(N)nc21` the Activity was 8.
Molecule `CCCCCCCCn1cnc2c(O)nc(N)nc21` has an Activity of 1.
In the case of `CCCCCCn1cnc2c(O)nc(N)nc21`, the Activity is reported as 12.
Work on `CCCCCCCCn1c(Br)nc2c(O)nc(N)nc21` yielded an Activity of 3.
Work on `CCCCn1c(Br)nc2c(O)nc(N)nc21` yielded an Activity of 6.
Work on `CCCCCCn1c(S)nc2c(O)nc(N)nc21` yielded an Activity of 1.
Work on `CCCCCCCn1c(Br)nc2c(O)nc(N)nc21` yielded an Activity of 1.
For `CCCCCCn1c(Br)nc2c(O)nc(N)nc21`, the Activity was 4.
`CCCn1cnc2c(O)nc(N)nc21` gave an Activity of 2.
Work on `CCCCCn1cnc2c(O)nc(N)nc21` yielded an Activity of 8.

Source: ChEMBL document CHEMBL1126885, “Alkylpurines as immunopotentiating agents. Synthesis and antiviral activity of certain alkylguanines” (1993)
